Type in all cases: functional
Assay [1] relates to Mycobacterium kansasii. Description: Antimycobacterial activity against Mycobacterium kansasii 6509/96 after 7 days. The settings on record: 6509/96, 168 h. The method, boiled down:
(§1)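 Šula's semisynthetic medium micromethod at 37 °C, read after 7, 14 and 21 days. The 1.0 McFarland suspension was diluted 10^-4. MIC determined. 6509/96 is a clinical isolate.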

Assay [2] relates to Mycobacterium kansasii. Description: Antimycobacterial activity against Mycobacterium kansasii 235/80 after 7 days. The settings on record: 235/80, 168 h. The gist of the method:
as §1

Assay [3] deals with Mycobacterium tuberculosis. Put plainly: Antimycobacterial activity against Mycobacterium tuberculosis H37Rv 331/88 after 14 days. The settings on record: H37Rv 331/88, 336 h.
Assay [4] relates to Mycobacterium tuberculosis. Put plainly: Antimycobacterial activity against Mycobacterium tuberculosis H37Rv 331/88 after 21 days. The settings on record: H37Rv 331/88, 504 h.
Assay [5] has as its system Mycobacterium avium. Description: Antimycobacterial activity against Mycobacterium avium 330/80 after 21 days. The settings on record: 330/80, 504 h.
Assay [6] concerns Mycobacterium avium. Description: Antimycobacterial activity against Mycobacterium avium 330/80 after 14 days. The settings on record: 330/80, 336 h.
Assay [7] relates to Mycobacterium kansasii. Put plainly: Antimycobacterial activity against Mycobacterium kansasii 6509/96 after 14 days. The settings on record: 6509/96, 336 h. The gist of the method:
as §1

Assay [8] concerns Mycobacterium kansasii. Put plainly: Antimycobacterial activity against Mycobacterium kansasii 235/80 after 14 days. The settings on record: 235/80, 336 h. The method, boiled down: as §1
Assay [9] relates to Mycobacterium kansasii. Put plainly: Antimycobacterial activity against Mycobacterium kansasii 235/80 after 21 days. The settings on record: 235/80, 504 h. The method, boiled down:
as §1

The test system of assay [10] is Mycobacterium kansasii. Put plainly: Antimycobacterial activity against Mycobacterium kansasii 6509/96 after 21 days. The settings on record: 6509/96, 504 h. The gist of the method:
as §1

Assay [11] relates to Aspergillus fumigatus. Description: Antifungal activity against Aspergillus fumigatus 231 after 24 hrs by microdilution broth method. The settings on record: Aspergillus fumigatus, 231, 24 h. The gist of the method:
(§2)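 CLSI M27-A3 broth microdilution in RPMI 1640 with glutamine, buffered to pH 7.0 with MOPS; DMSO diluent. Yeast inoculum 5 × 10^3 ± 0.2 CFU/mL. Moulds grown on Sabouraud agar 3–10 days before spore harvest, final inoculum 0.5-5 × 10^4 CFU/mL, checked in a Bürker chamber. Incubated dark, humid, 35 °C, read at 24 and 48 h visually and at 540 nm. MIC taken as ≥80% (yeasts) or ≥50% (filamentous) growth reduction versus control.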

Assay [12] relates to Lichtheimia corymbifera. Description: Antifungal activity against Absidia corymbifera 272 after 24 hrs by microdilution broth method. The settings on record: Lichtheimia corymbifera, 272, 24 h. The gist of the method: as §2
Assay [13] concerns Trichosporon asahii. Put plainly: Antifungal activity against Trichosporon asahii 1188 after 48 hrs by microdilution broth method. The settings on record: Trichosporon asahii, 1188, 48 h. The gist of the method: as §2
Assay [14] relates to Pichia kudriavzevii. Description: Antifungal activity against Candida krusei E28 after 24 hrs by microdilution broth method. The settings on record: E28, 24 h. The gist of the method:
as §2

For assay [15], the system named is Trichophyton mentagrophytes. Description: Antifungal activity against Trichophyton mentagrophytes 445 after 48 hrs by microdilution broth method. The settings on record: Trichophyton mentagrophytes, 445, 48 h.
Assay [16] deals with Trichosporon asahii. Put plainly: Antifungal activity against Trichosporon asahii 1188 after 24 hrs by microdilution broth method. The settings on record: Trichosporon asahii, 1188, 24 h. The method, boiled down:
as §2

The test system of assay [17] is Aspergillus fumigatus. Description: Antifungal activity against Aspergillus fumigatus 231 after 48 hrs by microdilution broth method. The settings on record: Aspergillus fumigatus, 231, 48 h. The gist of the method: as §2
The test system of assay [18] is Nakaseomyces glabratus. Description: Antifungal activity against Candida glabrata 20/I after 48 hrs by microdilution broth method. The gist of the method: as §2
For assay [19], the system named is Trichophyton mentagrophytes. Put plainly: Antifungal activity against Trichophyton mentagrophytes 445 after 24 hrs by microdilution broth method. The settings on record: Trichophyton mentagrophytes, 445, 24 h.
For assay [20], the system named is Candida albicans. Put plainly: Antifungal activity against Candida albicans ATCC 44859 after 48 hrs by microdilution broth method. The settings on record: ATCC 44859, 48 h. The method, boiled down:
as §2

Assay [21] concerns Candida tropicalis. Description: Antifungal activity against Candida tropicalis 156 after 24 hrs by microdilution broth method. The settings on record: Candida tropicalis, 156, 24 h. The gist of the method:
as §2

The subject of assay [22] is Pichia kudriavzevii. Description: Antifungal activity against Candida krusei E28 after 48 hrs by microdilution broth method. The settings on record: E28, 48 h. The gist of the method: as §2
The test system of assay [23] is Nakaseomyces glabratus. Description: Antifungal activity against Candida glabrata 20/I after 24 hrs by microdilution broth method. The method, boiled down: as §2
The test system of assay [24] is Lichtheimia corymbifera. Description: Antifungal activity against Absidia corymbifera 272 after 48 hrs by microdilution broth method. The settings on record: Lichtheimia corymbifera, 272, 48 h. The gist of the method: as §2
For assay [25], the system named is Candida tropicalis. Put plainly: Antifungal activity against Candida tropicalis 156 after 48 hrs by microdilution broth method. The settings on record: Candida tropicalis, 156, 48 h. The method, boiled down: as §2
The test system of assay [26] is Candida albicans. Description: Antifungal activity against Candida albicans ATCC 44859 after 24 hrs by microdilution broth method. The settings on record: ATCC 44859, 24 h. The gist of the method:
as §2

Each structure is given as a SMILES string. Values after ≈ are worked out from the molar mass of the structure shown.

As to `O=C(Nc1cccc(Br)c1)c1cccc([N+](=O)[O-])c1O`, the MIC turned out to be 125 µM (≈ 42.1 µg/mL) in assay [1]; 62.5 µM (≈ 21.1 µg/mL) in [2]; 62.5 µM (≈ 21.1 µg/mL) in assay [3]; 62.5 µM (≈ 21.1 µg/mL) in assay [4]; 250 µM (≈ 84.3 µg/mL) in [5]; 250 µM (≈ 84.3 µg/mL) in [6]. The minimal inhibitory concentration (MIC) in assay [7], in assay [8], in [9] and in assay [10] was 125 µM (≈ 42.1 µg/mL) each time.

As for `OC(Cn1cncn1)(Cn1cncn1)c1ccc(F)cc1F` [FLUCONAZOLE], the MIC in assay [11] was above 500 µM; in assay [12] it was above 500 µM; in [13], 500 µM (≈ 153 µg/mL); in assay [14], 125 µM (≈ 38.3 µg/mL); in assay [15], 125 µM (≈ 38.3 µg/mL); in [16], 250 µM (≈ 76.6 µg/mL). Also, the MIC is above 500 µM in [17]; 500 µM (≈ 153 µg/mL) in [18]; 7.81 µM (≈ 2.39 µg/mL) in assay [19]; 0.24 µM (≈ 0.0735 µg/mL) in assay [20]; above 500 µM in [21]; 250 µM (≈ 76.6 µg/mL) in assay [22]. The minimal inhibitory concentration (MIC) in assay [23] was 31.2 µM (≈ 9.57 µg/mL); in assay [24], above 500 µM; in assay [25], above 500 µM; in assay [26], 0.24 µM (≈ 0.0735 µg/mL).

Take `O=C(Nc1ccc([N+](=O)[O-])cc1)c1cccc([N+](=O)[O-])c1O`: the minimum inhibitory concentration (MIC) stood at 62.5 µM (≈ 19 µg/mL) in [1]; 32 µM (≈ 9.7 µg/mL) in [2]; 32 µM (≈ 9.7 µg/mL) in assay [3]; 32 µM (≈ 9.7 µg/mL) in [4]; 125 µM (≈ 37.9 µg/mL) in [5]; 125 µM (≈ 37.9 µg/mL) in assay [6]. In addition, the minimum inhibitory concentration (MIC) in [7] amounted to 125 µM (≈ 37.9 µg/mL); in assay [8] it was 62.5 µM (≈ 19 µg/mL); in assay [9], 125 µM (≈ 37.9 µg/mL); in assay [10], 125 µM (≈ 37.9 µg/mL).

Consider `O=C(Nc1cccc(F)c1)c1cccc([N+](=O)[O-])c1O`, for which the minimal inhibitory concentration (MIC) in assay [1] was 125 µM (≈ 34.5 µg/mL); in [2], 62.5 µM (≈ 17.3 µg/mL); in [3], 62.5 µM (≈ 17.3 µg/mL); in assay [4] it was 62.5 µM (≈ 17.3 µg/mL); in assay [5], 500 µM (≈ 138 µg/mL); in assay [6] it was 500 µM (≈ 138 µg/mL). In addition, the minimal inhibitory concentration (MIC) in [7] turned out to be 250 µM (≈ 69.1 µg/mL); in [8] it was 125 µM (≈ 34.5 µg/mL); in assay [9], 250 µM (≈ 69.1 µg/mL); in assay [10], 250 µM (≈ 69.1 µg/mL).

Regarding `O=C(Nc1cccc([N+](=O)[O-])c1)c1cccc([N+](=O)[O-])c1O`, the MIC is 62.5 µM (≈ 19 µg/mL) in [1]; 62.5 µM (≈ 19 µg/mL) in assay [2]; 62.5 µM (≈ 19 µg/mL) in assay [3]; 62.5 µM (≈ 19 µg/mL) in [4]; above 500 µM in [5]; above 500 µM in assay [6]. Also, the MIC in [7], in assay [8], in [9] and in assay [10] was 250 µM (≈ 75.8 µg/mL) each time.

Source of the values: ChEMBL document CHEMBL3627671, “Novel derivatives of nitro-substituted salicylic acids: Synthesis, antimicrobial activity and cytotoxicity” (Bioorg Med Chem, 2015).
